Two molecules from ChEMBL document CHEMBL3861962 (Eur J Med Chem, 2016) can be followed below.

Series [1] can be described thus: Metabolic stability in human liver microsomes assessed as parent compound remaining at 5 uM in presence of NADPH after 30 mins by LC-MS/MS analysis. Type of series: ADME. As to conditions: read-out: Stability. The procedure, abridged: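 Pooled human liver microsomes in 100 mM potassium phosphate, pH 7.4, with test compound at 5 μM final. Reaction started with 1 mM NADPH (final) and run at 37 °C in a shaking water bath for 0, 15 and 30 min. Stopped with an equal volume of ice-cold acetonitrile containing 0.6 μM labetalol as internal standard. Protein was spun out and the supernatant analysed by LC-MS/MS. Blank had no compound.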
A general note: Liver microsomes are a subcellular fraction often used to study metabolism.

The target in series [2] is Cytochrome P450 2C9 (Homo sapiens, UniProt P11712). Briefly: Drug metabolism assessed as human recombinant CYP2C9-mediated metabolite formation by measuring parent compound remaining at 5 uM in presence of NADPH after 30 mins by LC-MS/MS analysis. It counts as ADME. Conditions: recombinant enzyme, 0.5 h. The procedure, abridged: (§1)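 Substrate at 5 μM final in 100 mM potassium phosphate, pH 7.4, incubated with human liver microsomes or baculovirus-expressed recombinant CYP3A4, 2D6 or 2C9. Reaction started with 1 mM NADPH and run 0, 15 and 30 min at 37 °C. Stopped with ice-cold acetonitrile containing labetalol internal standard, then centrifuged. Supernatant analysed by LC-MS/MS on a C18 column at 40 °C. Blank was enzyme without substrate.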

Series [3] is described as follows: Retention time of the compound. It counts as physicochemical.
Series [4] addresses Cytochrome P450 2D6 (Homo sapiens, UniProt P10635). Briefly: Drug metabolism assessed as human recombinant CYP2D6-mediated metabolite formation by measuring parent compound remaining at 5 uM in presence of NADPH after 30 mins by LC-MS/MS analysis. It counts as ADME. As to conditions: recombinant enzyme, 0.5 h. The procedure, abridged:
as §1

The nature of series [5]: Cytotoxicity against CHOK1 cells assessed as decrease in cell viability after 24 hrs by MTT assay. As to conditions: Chinese hamster, CHO-K1 cells. It counts as toxicity, cell-based, Cricetulus griseus. The procedure, abridged:
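CHO-k1 cells grown in phenol-red-free DMEM/F-12 with 10% FBS, seeded at 20,000 cells/well and allowed to attach overnight. Exposure was 24 h to 0.1–200 μM, with DMSO as vehicle control. MTT at 1 mg/mL for 3 h at 37 °C, formazan dissolved in DMSO, absorbance read at 570 nm. Data given as % OD of vehicle control; IC50 taken from dose–response curve fits.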
Background: Formazan colour is commonly taken as a measure of viable cells.

The target of series [6] is T1, Endothelin-1 receptor (Homo sapiens) (UniProt P25101).
T1 sequence (whole entry): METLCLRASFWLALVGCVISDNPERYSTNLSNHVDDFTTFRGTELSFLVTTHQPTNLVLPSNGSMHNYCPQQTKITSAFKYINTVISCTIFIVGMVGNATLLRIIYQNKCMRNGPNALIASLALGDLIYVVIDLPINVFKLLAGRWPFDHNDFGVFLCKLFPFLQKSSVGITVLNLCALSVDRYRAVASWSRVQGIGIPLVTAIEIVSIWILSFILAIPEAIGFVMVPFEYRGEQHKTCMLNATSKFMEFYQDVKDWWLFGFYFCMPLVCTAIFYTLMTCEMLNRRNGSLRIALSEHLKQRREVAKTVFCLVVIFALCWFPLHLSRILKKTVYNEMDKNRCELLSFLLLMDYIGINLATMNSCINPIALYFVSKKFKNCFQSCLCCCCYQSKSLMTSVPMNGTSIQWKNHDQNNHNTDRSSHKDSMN
The series is described as follows: Agonist activity at ETA receptor in human SKNMC cells assessed as induction of Ca2+ mobilization at 10 nM by fluorimetric method relative to control. Type of series: functional, cell-based. As to conditions: SK-N-MC. The procedure, abridged: (§2)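 ETA functional assay run by Cerep in human neuroblastoma SK-N-MC cells at 22 °C with fluorimetric read-out. Test solutions were 1, 10, 100 and 1000 nM. Agonist response is given as % of the control response to 100 nM endothelin-1. For antagonist mode, inhibition is given as % of the control endothelin-1 agonist response, with BQ-123 as reference antagonist.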
On the technique in general: Calcium assays in cells follow changes in intracellular calcium, usually with a dye or a luminescent sensor.

Series [7] addresses T1, Endothelin-1 receptor (Homo sapiens). The series is described as follows: Agonist activity at ETA receptor in human SKNMC cells assessed as induction of Ca2+ mobilization at 100 nM by fluorimetric method relative to control. It counts as functional, cell-based. Conditions: SK-N-MC. The procedure, abridged:
as §2

Series [8] deals with T2, Endothelin receptor type B (Homo sapiens) (UniProt P24530).
T2 sequence (whole entry): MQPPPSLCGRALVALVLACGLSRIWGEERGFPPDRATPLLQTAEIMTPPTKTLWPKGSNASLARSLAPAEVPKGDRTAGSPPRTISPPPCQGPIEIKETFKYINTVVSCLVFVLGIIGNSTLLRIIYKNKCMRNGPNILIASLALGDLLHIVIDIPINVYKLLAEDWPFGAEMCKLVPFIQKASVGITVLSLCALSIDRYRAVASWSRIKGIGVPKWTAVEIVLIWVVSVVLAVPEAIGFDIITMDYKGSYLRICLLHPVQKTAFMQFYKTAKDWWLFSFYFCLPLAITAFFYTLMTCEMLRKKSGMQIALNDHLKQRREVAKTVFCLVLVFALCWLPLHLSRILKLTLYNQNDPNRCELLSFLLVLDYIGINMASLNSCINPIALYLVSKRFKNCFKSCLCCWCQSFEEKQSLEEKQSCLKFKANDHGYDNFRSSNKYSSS
The series is described as follows: Agonist activity at human recombinant ETB receptor expressed in CHOK1 cells assessed as induction of Ca2+ mobilization at 1 nM by fluorimetric method relative to control. Type of series: functional, cell-based. As to conditions: CHO-K1. A digest of the protocol: (§3)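 ETB functional assay run by Cerep in human recombinant CHO-k1 cells at 22 °C with fluorimetric read-out. Test solutions were 1, 10, 100 and 1000 nM. Agonist response is given as % of the control response to 100 nM endothelin-1. For antagonist mode, inhibition is given as % of the control endothelin-1 agonist response, with BQ-788 as reference antagonist.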

The target of series [9] is T2, Endothelin receptor type B (Homo sapiens). The series is described as follows: Agonist activity at human recombinant ETB receptor expressed in CHOK1 cells assessed as induction of Ca2+ mobilization at 10 nM by fluorimetric method relative to control. Conditions: CHO-K1. Type of series: functional, cell-based. The procedure, abridged: as §3
Series [10] shares this target. The series is described as follows: Agonist activity at human recombinant ETB receptor expressed in CHOK1 cells assessed as induction of Ca2+ mobilization at 100 nM by fluorimetric method relative to control. Conditions: CHO-K1. It counts as functional, cell-based. The procedure, abridged: as §3
Series [11] deals with T1, Endothelin-1 receptor (Homo sapiens). The series is described as follows: Antagonist activity at ETA receptor in human SKNMC cells assessed as inhibition of endothelin-1-mediated Ca2+ mobilization at 1 nM by fluorimetric method relative to control. Type of series: functional, cell-based. As to conditions: SK-N-MC. The procedure, abridged: as §2
Series [12] has the same target. The series is described as follows: Antagonist activity at ETA receptor in human SKNMC cells assessed as inhibition of endothelin-1-mediated Ca2+ mobilization at 10 nM by fluorimetric method relative to control. It counts as functional, cell-based. Conditions: SK-N-MC. A digest of the protocol: as §2
For series [13] the target is unchanged. Briefly: Antagonist activity at ETA receptor in human SKNMC cells assessed as inhibition of endothelin-1-mediated Ca2+ mobilization at 100 nM by fluorimetric method relative to control. It counts as functional, cell-based. Conditions: SK-N-MC. The procedure, abridged: as §2
Series [14] has as its target T2, Endothelin receptor type B (Homo sapiens). The series is described as follows: Antagonist activity at human recombinant ETB expressed in CHOK1 cells assessed as inhibition of endothelin-1-mediated Ca2+ mobilization at 1 nM by fluorimetric method relative to control. Conditions: CHO-K1. It counts as functional, cell-based. The procedure, abridged: as §3
The target is the same in series [15]. The series is described as follows: Antagonist activity at human recombinant ETB expressed in CHOK1 cells assessed as inhibition of endothelin-1-mediated Ca2+ mobilization at 10 nM by fluorimetric method relative to control. It counts as functional, cell-based. As to conditions: CHO-K1. The procedure, abridged:
as §3

Series [16] addresses T3, Endothelin-1 receptor (Homo sapiens, UniProt P25101).
T3 sequence (P25101 whole entry): T1 sequence (whole entry)
The series is described as follows: Antagonist activity at ETA receptor in human SKNMC cells assessed as inhibition of endothelin-1-induced Ca2+ mobilization by fluorimetric method.

Bounds are passed on as bounds.

Sequence of Cytochrome P450 2C9 (P11712 whole entry): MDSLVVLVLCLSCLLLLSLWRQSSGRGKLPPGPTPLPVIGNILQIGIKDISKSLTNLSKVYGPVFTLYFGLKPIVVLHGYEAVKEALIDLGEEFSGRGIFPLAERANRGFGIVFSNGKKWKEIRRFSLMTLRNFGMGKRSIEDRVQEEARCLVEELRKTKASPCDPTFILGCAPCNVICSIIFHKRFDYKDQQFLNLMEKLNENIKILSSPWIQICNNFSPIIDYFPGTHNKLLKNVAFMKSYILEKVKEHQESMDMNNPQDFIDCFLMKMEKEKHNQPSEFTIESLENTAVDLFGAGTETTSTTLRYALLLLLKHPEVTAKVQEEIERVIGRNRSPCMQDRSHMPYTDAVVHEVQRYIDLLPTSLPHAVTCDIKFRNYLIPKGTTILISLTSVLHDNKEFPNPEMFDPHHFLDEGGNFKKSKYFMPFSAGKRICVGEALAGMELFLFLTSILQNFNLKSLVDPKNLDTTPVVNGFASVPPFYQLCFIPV
Sequence of Cytochrome P450 2D6 (P10635 whole entry): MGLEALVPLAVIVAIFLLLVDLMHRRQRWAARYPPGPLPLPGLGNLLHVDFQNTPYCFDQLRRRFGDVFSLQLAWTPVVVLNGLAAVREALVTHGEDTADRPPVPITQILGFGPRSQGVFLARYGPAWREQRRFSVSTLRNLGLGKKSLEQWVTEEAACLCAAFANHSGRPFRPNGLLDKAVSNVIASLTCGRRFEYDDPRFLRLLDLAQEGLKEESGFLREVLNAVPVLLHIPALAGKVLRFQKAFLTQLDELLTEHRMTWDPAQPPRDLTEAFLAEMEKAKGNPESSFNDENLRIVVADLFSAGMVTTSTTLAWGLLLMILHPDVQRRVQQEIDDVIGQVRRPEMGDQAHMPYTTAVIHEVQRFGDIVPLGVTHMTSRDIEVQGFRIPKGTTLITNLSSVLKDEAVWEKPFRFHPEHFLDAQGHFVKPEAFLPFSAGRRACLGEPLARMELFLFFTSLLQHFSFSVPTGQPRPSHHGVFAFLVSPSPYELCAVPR

By IC50 is commonly meant the concentration that inhibits the measured activity by half. For orientation: inhibition means the drop in the measured response relative to a control, in per cent. `COc1ccccc1Oc1c(NS(=O)(=O)c2ccc(C(F)(C(F)(F)F)C(F)(F)F)cc2)nc(-c2ncccn2)nc1OCCO`: the remaining at 0.5 h, 5 µM in series [1] was determined as 99%. Besides, the values for the Stability in series [2] and in series [4] were 100% and greater than 99%, respectively. In [3], the Retention_time is 5.6 min. The half-inhibitory concentration (IC50) at 24 h in [5] turned out to be 159 µM. Moreover, the Activity was -1% in series [6]; -1% in [7]; 0% in series [8]; -1% in series [9]; -1% in [10]. For the same molecule, the inhibition was -5% in [11]; 20% in [12]; 55% in [13]; -5% in series [14]; 16% in series [15]. The IC50 in series [16] amounted to 0.0754 µM.
With `COc1ccccc1Oc1c(NS(=O)(=O)c2ccc(C(OC)(C(F)(F)F)C(F)(F)F)cc2)nc(-c2ncccn2)nc1OCCO`, the remaining at 0.5 h, 5 µM in series [1] stood at 73.9%. Further, the Stability in series [2] is 100%; in series [4], greater than 99%. Besides, the Retention_time in series [3] was found to be 5.48 min. Further, the IC50 at 24 h in series [5] was determined as 153 µM. The Activity in series [6], in series [7], in series [8], in [9] and in series [10] was 0% throughout. For the same molecule, the inhibition was -1% in series [11]; 13% in [12]; 26% in [13]; 4% in series [14]; 5% in [15]. For the same molecule, in series [16], the concentration for half-maximal inhibition (IC50) came to 693 µM.
